Data set [1] deals with T1, Solute carrier family 22 member 1 (Homo sapiens, UniProt O15245).
T1 sequence (O15245 whole entry): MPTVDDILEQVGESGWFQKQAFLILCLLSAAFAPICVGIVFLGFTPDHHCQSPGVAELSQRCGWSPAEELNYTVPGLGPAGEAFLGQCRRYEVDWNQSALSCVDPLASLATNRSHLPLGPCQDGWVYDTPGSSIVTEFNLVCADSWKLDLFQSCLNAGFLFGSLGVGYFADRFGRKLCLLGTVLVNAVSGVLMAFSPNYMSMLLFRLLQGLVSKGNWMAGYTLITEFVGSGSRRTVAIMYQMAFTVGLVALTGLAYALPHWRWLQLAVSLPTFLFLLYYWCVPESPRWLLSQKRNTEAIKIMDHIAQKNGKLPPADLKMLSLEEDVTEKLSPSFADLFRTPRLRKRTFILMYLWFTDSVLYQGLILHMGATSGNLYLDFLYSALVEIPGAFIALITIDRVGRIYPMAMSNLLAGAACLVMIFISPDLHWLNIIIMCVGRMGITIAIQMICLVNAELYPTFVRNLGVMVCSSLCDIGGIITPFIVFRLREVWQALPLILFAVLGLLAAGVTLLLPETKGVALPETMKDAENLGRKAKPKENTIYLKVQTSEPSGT
In words: Inhibition of human OCT1 expressed in HEK293 cells assessed as decrease in uptake of substrate [3H]MPP+ after 1 min by liquid scintillation counting method. The class given is cell-based. In a few lines:
(§1)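 Stably transfected HEK293 cells expressing hOCT1, hOCT2 or hOCT3; 1 min uptake of [3H]MPP+ (1 μM) measured across inhibitor concentrations 10^-8 to 10^-2.5 M. Signal corrected for nonspecific background in empty-vector control cells; data as mean ± SD; IC50 obtained by nonlinear regression.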

The species entered for data set [2] is Homo sapiens. Description: Selectivity ratio of IC50 for human OCT1 expressed in HEK293 cells to IC50 for human OCT3 expressed in HEK293 cells. In kind it is cell-based.
The target of data set [3] is T2, Solute carrier family 22 member 3 (Homo sapiens, UniProt O75751).
T2 sequence (O75751 whole entry): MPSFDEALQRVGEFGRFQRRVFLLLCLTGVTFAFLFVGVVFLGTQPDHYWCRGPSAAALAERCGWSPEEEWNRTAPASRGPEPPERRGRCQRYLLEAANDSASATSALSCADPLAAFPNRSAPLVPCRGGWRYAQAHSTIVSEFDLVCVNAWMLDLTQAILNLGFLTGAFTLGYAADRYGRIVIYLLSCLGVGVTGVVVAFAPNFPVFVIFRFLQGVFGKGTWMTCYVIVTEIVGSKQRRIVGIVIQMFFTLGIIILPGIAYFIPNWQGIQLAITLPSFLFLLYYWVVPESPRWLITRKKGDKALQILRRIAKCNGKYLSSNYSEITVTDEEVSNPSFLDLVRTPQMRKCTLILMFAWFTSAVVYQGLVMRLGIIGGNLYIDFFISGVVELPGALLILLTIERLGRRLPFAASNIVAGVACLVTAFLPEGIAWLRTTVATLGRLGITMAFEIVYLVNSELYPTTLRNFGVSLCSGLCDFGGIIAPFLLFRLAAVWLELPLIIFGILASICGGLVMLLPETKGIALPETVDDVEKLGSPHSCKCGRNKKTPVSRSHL
Description: Inhibition of human OCT3 expressed in HEK293 cells assessed as decrease in uptake of substrate [3H]MPP+ after 1 min by liquid scintillation counting method. In kind it is cell-based. The method in brief:
as §1

Data set [4] is filed under the species Homo sapiens. In words: Selectivity ratio of IC50 for human OCT2 expressed in HEK293 cells to IC50 for human OCT3 expressed in HEK293 cells. In kind it is cell-based.
Data set [5] concerns the target T3, Solute carrier family 22 member 2 (Homo sapiens, UniProt O15244).
T3 sequence (O15244 whole entry): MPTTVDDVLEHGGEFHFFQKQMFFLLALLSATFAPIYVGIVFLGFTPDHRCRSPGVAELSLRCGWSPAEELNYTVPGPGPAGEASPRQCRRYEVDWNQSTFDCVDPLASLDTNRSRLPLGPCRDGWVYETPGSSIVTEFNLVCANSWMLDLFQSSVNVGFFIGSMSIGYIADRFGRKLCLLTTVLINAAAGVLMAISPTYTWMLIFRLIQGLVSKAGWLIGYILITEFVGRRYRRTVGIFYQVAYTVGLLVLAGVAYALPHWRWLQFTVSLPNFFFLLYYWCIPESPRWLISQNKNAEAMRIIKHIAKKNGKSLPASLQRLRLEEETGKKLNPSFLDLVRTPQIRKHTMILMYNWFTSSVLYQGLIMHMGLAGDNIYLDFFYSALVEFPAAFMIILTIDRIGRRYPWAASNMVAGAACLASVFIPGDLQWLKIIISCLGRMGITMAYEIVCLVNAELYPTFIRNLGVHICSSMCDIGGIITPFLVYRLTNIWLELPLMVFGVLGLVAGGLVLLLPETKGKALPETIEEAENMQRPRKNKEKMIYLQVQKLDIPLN
In words: Inhibition of human OCT2 expressed in HEK293 cells assessed as decrease in uptake of substrate [3H]MPP+ after 1 min by liquid scintillation counting method. The class given is cell-based. In a few lines:
as §1

Data set [6] concerns the target T2, Solute carrier family 22 member 3. In words: Inhibition of OCT3 (unknown origin).
Data set [7] shares this target. In words: Competitive inhibition of human OCT3 expressed in HEK293 cells in presence of varying concentration of MPP+ by Lineweaver-Burk plot analysis. In kind it is cell-based. The method in brief:
(§2)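 HEK293 cells stably expressing hOCT3; 1 min cellular accumulation of MPP+ (1-150 μM) with or without inhibitor at two concentrations. Uptake corrected for background in non-transporter-expressing control cells. Saturation curves fitted by nonlinear regression to a mixed-model inhibition equation to define mode of inhibition; Lineweaver-Burk transforms used for display.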

Data set [8] has the same target. In words: Competitive inhibition of human OCT3 expressed in HEK293 cells up to 25 uM in presence of varying concentration of MPP+ by Lineweaver-Burk plot analysis. In kind it is cell-based. The method in brief:
as §2

Data set [9] has the same target. Description: Competitive inhibition of human OCT3 expressed in HEK293 cells up to 10 uM in presence of varying concentration of MPP+ by Lineweaver-Burk plot analysis. The class given is cell-based. In a few lines: as §2

`Cc1ccc(NC(=N)N)cc1`: the figures for the IC50 in [1], in data set [3] and in data set [5] were 10 µM, 4.6 µM and 9.3 µM, respectively. Moreover, the Ratio IC50 in the data set filed under Homo sapiens [2] and in the data set filed under Homo sapiens [4] was less than 5 each time.
On to `NC(N)=Nc1ccc(I)cc1`, for which the IC50 (commonly the concentration needed to halve the response being measured) in data set [1] was found to be 2.4 µM; in [3], 1.5 µM; in data set [5], 4.4 µM. The Ratio IC50 in the data set listed under Homo sapiens [2] and in the data set filed under Homo sapiens [4] was less than 5 throughout.
Consider `N=C(N)Nc1ccc(Cc2ccccc2)cc1`, for which the IC50 was found to be 762 µM in data set [1], 452 µM in [3] and 96.2 µM in [5]. Besides, the Ratio IC50 in the data set filed under Homo sapiens [2] and in the data set filed under Homo sapiens [4] was less than 5 throughout.
With `N=C(N)Nc1ccccc1` [PHENYLGUANIDINE], the figures for the IC50 in [1], in data set [3] and in data set [5] were 41.1 µM, 99.8 µM and 89 µM, respectively. For the same compound, the Ratio IC50 in the data set listed under Homo sapiens [2] and in the data set filed under Homo sapiens [4] was less than 5 throughout.
As for `NC(N)=Nc1cccc(Cl)c1`, the figures for the IC50 in [1], in data set [3] and in data set [5] were 13.7 µM, 7.6 µM and 60.5 µM, respectively.
For `N=C(N)N` [GUANIDINE], in [6], the IC50 was 2.2 to 6.2 mM.
Regarding `C=C[C@H]1C[N@@]2CC[C@H]1C[C@H]2[C@H](O)c1ccnc2ccc(OC)cc12` [QUININE], the “inhibition (INH)” value in [7] is listed as “Active”.
Consider `N=C(N)Nc1ccc(Br)cc1`, for which the IC50 in data set [1] came to 6.3 µM; in data set [3], 4.8 µM; in data set [5] it was 11.3 µM. Besides, the Ratio IC50 in the data set listed under Homo sapiens [2] and in the data set filed under Homo sapiens [4] was less than 5 throughout.
With `N=C(N)Nc1ccc(F)cc1`, the values for the IC50 in [1], in data set [3] and in data set [5] were 22.6 µM, 27.8 µM and 48.3 µM, respectively. Also, the Ratio IC50 in the data set listed under Homo sapiens [2] and in the data set filed under Homo sapiens [4] was less than 5 each time.
On to `N=C(N)Nc1ccc(Cl)cc1`, for which the IC50 in data set [1] was 10 µM; in [3] it was 2.8 µM; in [5] it was 18.9 µM. Moreover, the Ratio IC50 in the data set listed under Homo sapiens [2] was less than 5; in the data set filed under Homo sapiens [4] it was 6. Also, the “inhibition (INH)” value in data set [8] is given as “Active”.
Turning to `CC(C)(C)c1ccc(N=C(N)N)cc1`, the “inhibition (INH)” value in data set [9] is “Active”. Further, the figures for the IC50 in data set [1], in data set [3] and in data set [5] were 0.9 µM, 2.2 µM and 8.3 µM, respectively. Further, the Ratio IC50 in the data set listed under Homo sapiens [2] and in the data set filed under Homo sapiens [4] was less than 5 throughout.
Turning to `N=C(N)Nc1cccc(Cl)c1`, the Ratio IC50 in the data set filed under Homo sapiens [2] is less than 5; in the data set listed under Homo sapiens [4], 8.

The values are drawn from ChEMBL document CHEMBL4043181, “A new chemotype inhibitor for the human organic cation transporter 3 (hOCT3)” (Bioorg Med Chem Lett, 2017).
